In experiment [1] the target is T1, nitrate reductase (NarB) (Synechococcus elongatus, UniProt P39458).
T1 sequence (P39458 15-729): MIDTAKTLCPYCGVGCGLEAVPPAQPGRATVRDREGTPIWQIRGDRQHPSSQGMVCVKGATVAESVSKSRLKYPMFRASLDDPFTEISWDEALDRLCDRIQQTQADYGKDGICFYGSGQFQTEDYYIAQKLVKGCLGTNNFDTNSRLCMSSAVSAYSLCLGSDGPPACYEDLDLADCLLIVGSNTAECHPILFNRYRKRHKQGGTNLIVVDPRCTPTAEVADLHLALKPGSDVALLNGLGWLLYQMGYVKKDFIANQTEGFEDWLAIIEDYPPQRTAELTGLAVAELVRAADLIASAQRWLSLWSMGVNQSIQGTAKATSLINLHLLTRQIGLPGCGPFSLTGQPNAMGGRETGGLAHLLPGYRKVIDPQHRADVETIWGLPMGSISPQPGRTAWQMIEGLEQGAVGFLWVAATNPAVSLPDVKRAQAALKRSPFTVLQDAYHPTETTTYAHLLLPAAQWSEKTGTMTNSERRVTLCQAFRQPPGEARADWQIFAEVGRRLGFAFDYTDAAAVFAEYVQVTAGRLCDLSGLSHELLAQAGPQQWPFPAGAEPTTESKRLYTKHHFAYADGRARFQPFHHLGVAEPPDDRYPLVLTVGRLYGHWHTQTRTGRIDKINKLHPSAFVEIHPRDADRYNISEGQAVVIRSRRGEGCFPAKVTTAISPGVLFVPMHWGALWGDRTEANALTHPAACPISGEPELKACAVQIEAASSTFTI
In words: spectral perturbation titration. Type of experiment: binding. The gist of the method: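 Recombinant wild-type Synechococcus sp. PCC 7942 NarB had its first 14 residues deleted and a C-terminal His6 tag. It was expressed in E. coli DH5a with 100 μM molybdate and purified by Co affinity, DEAE and gel filtration. Oxidized enzyme was titrated with ferredoxin (read at 420 minus 600 nm) or nitrate (read at 400 minus 470 nm; change at saturating nitrate taken as 100% complex). Kd came from a single binding isotherm fit.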

In experiment [2] the target is T2, nitrate reductase (NarB) (Synechococcus elongatus, UniProt P39458, R160Q).
T2 sequence (P39458 15-729 R160Q): T1 sequence (P39458 15-729) with R146Q
Put plainly: spectral perturbation titration. It counts as binding. An outline of the steps: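 Single-residue NarB variants were made by site-directed mutagenesis and expressed and purified as for wild type (His6, Co affinity, DEAE, gel filtration). Complex formation with ferredoxin or nitrate was followed by difference absorbance at variant-specific wavelength pairs chosen for signal:noise. The change at saturating nitrate was taken as 100% complex. Kd came from fitting perturbation magnitude against ligand concentration to a single binding isotherm.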

Substitutions are numbered along the chain they refer to.

As to `O=[N+]([O-])O` [nitrate], the Kd stood at 1000 ± 300 nM in experiment [1] and 1500 ± 400 nM in experiment [2].

The Kd is a measure of binding affinity in units of concentration. Low values mean tighter binding, high ones weaker binding.

The values are drawn from PMC3741069 (Biochemistry, 2013).
